Calls of active or inactive are those of the source. The calls are words filed in the database; no cut-off is given here.
Tests used:
HL-60 [1] = assay: Cell cycle arrest in human HL60 cells assessed as accumulation at G1 phase at 1 uM after 18 hrs by propidium iodide staining based flow cytometry (reference value: 51%); type: functional
Procedure, shortened: (§1)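 HL-60 cells seeded at 1 × 10^5 cells/well, exposed to 1 μM compound for 18 h at 37 °C. Stained 30 min in the dark with propidium iodide (0.05 mg/mL in 0.1% sodium citrate, 0.1% Triton X-100, 100 μg/mL RNase), then DNA content read by flow cytometry. Reported as % cells in each phase; n = 2 replicates from a single experiment.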

HL-60 [2] = assay: Cell cycle arrest in human HL60 cells assessed as accumulation at S phase at 1 uM after 18 hrs by propidium iodide staining based flow cytometry (reference value: 27%); type: functional; procedure, shortened: as §1
HL-60 [3] = assay: Cell cycle arrest in human HL60 cells assessed as accumulation at G2/M phase at 1 uM after 18 hrs by propidium iodide staining based flow cytometry (reference value: 22%); type: functional; procedure, shortened: as §1
Sus scrofa [4] = species on record: Sus scrofa; assay: Induction of porcine tubulin polymerization assessed as microtubule stabilization at 2.8 uM measured at 1 min interval over 100 mins
Procedure, shortened: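 Fluorescence-based assay with purified porcine brain tubulin, no microtubule-associated proteins, glycerol omitted from polymerization buffer. Compound at 2.8 μM final, paclitaxel 2.8 μM as positive control, vehicle control. Tubulin buffer added immediately before reading. Kinetic read at 37 °C, λex 360/λem 450 nm, every 1 min for 100 min. n = 3 replicates, single preparation.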

HL-60 [5] = assay: Antiproliferative activity against human HL60 cells after 72 hrs by MTT assay; type: functional, cell-based; details: HL-60, 72 h
Procedure, shortened: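 HL-60 cells seeded at 1 × 10^4 cells/well, exposed to 2-fold serial dilutions with paclitaxel as positive control, 72 h at 37 °C. MTT (5 mg/mL in PBS) added for 2 h at 37 °C. Formazan dissolved overnight at 37 °C in 10% SDS/45% dimethylformamide, absorbance read at 570 nm. n = 3 independent experiments, two technical replicates each.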

Sus scrofa [6] = species on record: Sus scrofa; assay: Induction of porcine tubulin polymerization assessed as microtubule stabilization at 27 uM measured at 1 min interval over 100 mins
Procedure, shortened: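 Fluorescence-based in vitro assay with purified porcine brain tubulin, run without microtubule-associated proteins and with glycerol omitted from the polymerization buffer. Compound at 27 μM final, with tubulin buffer added just before reading. Kinetic read at 37 °C, λex 360/λem 450 nm, every 1 min for 100 min. n = 3 replicates from a single preparation.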

Structure (SMILES)	Activity (Sus scrofa [6])	Activity (HL-60 [1])	Activity (HL-60 [2])	Activity (HL-60 [3])	Activity (Sus scrofa [4])	IC50 (HL-60 [5])
CC(=O)O[C@H]1C(=O)[C@@]2(C)[C@H]([C@H](OC(=O)c3ccccc3)[C@]3(O)C[C@H](OC(=O)[C@H](O)[C@@H](NC(=O)c4ccccc4)c4ccccc4)C(C)=C1C3(C)C)[C@]1(OC(C)=O)CO[C@@H]1C[C@@H]2O [PACLITAXEL]		18%	24%	58%	Active	
C=C1C[C@@H]2C/C=C/C(=O)C/C(C)=C\C=C\C(=O)O[C@H]([C@H](O)NC(=O)/C=C/C=C\C)C/C(C)=C/[C@H](C1)O2		19%	26%	55%	Active	5.3 nM
C=C1C[C@@H]2C/C=C/C(=O)C/C(C)=C\C=C\C(=O)O[C@H]([C@H](O)NC(=O)/C=C\C=C\C)C/C(C)=C/[C@H](C1)O2 [ZAMPANOLIDE]		18%	28%	54%	Active	3.2 nM
C=C1C[C@@H]2C/C=C/C(=O)C/C(C)=C/C=C/C(=O)O[C@H]([C@H](O)NC(=O)/C=C\C=C\C)C/C(C)=C/[C@H](C1)O2		16%	30%	54%	Active	3.3 nM

Now from value to compound, other results behind:

Activity (Sus scrofa [6])	Structure (SMILES)	Activity (HL-60 [1])	Activity (HL-60 [2])	Activity (HL-60 [3])	Activity (Sus scrofa [4])	IC50 (HL-60 [5])
inactive	C=C1C[C@@H]2CCCC(=O)C/C(C)=C\C=C\C(=O)O[C@H]([C@H](O)NC(=O)/C=C\C=C\C)C/C(C)=C/[C@H](C1)O2	44%	25%	30%		300 nM
inactive	C=C1C[C@@H]2C/C=C/C(=O)C/C(C)=C\C=C\C(=O)O[C@H](C=O)C/C(C)=C/[C@H](C1)O2	17%	29%	54%		240 nM
